# Measured values from ChEMBL document CHEMBL1121744, “Synthesis and antihypertensive activity of a series of 8-substituted 1-oxa-3,8-diazaspiro[4.5]decan-2-ones” (J Med Chem, 1981).
# The source made the active and inactive calls. No cut-off for these calls is given here.
# Tests used:
# [1] = molecular target: T1, Adrenergic receptor alpha-2 (Rattus norvegicus, UniProt P22086+P19328+P22909); assay: Antagonistic potency of compound for Alpha-2 adrenergic receptor; type: functional
# T1 sequence (P22086 whole entry): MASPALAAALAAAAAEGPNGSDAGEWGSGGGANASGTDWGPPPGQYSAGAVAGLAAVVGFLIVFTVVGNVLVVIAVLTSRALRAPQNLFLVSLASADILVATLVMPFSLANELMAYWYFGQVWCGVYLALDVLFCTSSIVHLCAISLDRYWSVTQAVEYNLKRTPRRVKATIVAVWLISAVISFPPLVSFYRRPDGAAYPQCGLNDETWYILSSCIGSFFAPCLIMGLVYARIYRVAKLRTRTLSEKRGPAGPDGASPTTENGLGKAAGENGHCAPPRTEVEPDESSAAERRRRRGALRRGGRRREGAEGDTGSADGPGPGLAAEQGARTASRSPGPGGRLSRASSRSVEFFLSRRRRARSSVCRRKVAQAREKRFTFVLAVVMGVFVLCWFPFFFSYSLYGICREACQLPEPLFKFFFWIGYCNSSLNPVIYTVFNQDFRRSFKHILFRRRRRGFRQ
# T1 sequence (P19328 whole entry): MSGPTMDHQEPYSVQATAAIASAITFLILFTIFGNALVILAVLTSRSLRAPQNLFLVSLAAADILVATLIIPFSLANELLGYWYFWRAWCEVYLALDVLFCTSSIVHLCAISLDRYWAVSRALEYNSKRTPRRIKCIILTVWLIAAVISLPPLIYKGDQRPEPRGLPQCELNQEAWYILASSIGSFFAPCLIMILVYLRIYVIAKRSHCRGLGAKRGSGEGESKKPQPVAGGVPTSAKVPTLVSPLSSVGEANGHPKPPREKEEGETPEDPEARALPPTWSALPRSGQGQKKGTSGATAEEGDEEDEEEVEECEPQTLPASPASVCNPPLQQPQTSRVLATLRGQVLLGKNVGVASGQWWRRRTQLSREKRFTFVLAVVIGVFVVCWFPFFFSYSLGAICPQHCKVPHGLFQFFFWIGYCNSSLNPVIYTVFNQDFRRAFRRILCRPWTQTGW
# T1 sequence (P22909 whole entry): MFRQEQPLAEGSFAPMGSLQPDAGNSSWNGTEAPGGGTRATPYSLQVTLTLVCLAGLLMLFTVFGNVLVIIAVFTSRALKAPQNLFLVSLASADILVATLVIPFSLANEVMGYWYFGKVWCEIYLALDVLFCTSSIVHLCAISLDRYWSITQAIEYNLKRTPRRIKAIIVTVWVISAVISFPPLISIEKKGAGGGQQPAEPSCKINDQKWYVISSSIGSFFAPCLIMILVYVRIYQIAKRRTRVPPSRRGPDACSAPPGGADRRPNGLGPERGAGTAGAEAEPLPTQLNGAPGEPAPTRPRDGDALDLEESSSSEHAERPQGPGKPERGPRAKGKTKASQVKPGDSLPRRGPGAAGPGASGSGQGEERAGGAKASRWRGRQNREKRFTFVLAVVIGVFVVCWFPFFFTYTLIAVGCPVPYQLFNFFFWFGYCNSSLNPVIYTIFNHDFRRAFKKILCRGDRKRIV
# Canis familiaris [2] = assay: Percent inhibition of the pressor responses to 1 ug/kg iv Epinephrine in pentobarbital-anesthetized dogs for a dose of 10 mg/kg; type: functional; conditions: Canis lupus familiaris
# In short: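 Dogs anesthetized with sodium pentobarbital 35 mg/kg iv; femoral artery cannulated for blood pressure, femoral vein for dosing. Epinephrine 1 μg/kg iv given at about 10-min intervals before and after increasing test doses. Test doses given iv at 90-min intervals. Result is per cent inhibition of the pressor response.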
# Canis familiaris [3] = assay: Change in mean arterial pressure in anesthetized dogs for a dose of 10 mg/kg; type: functional, Canis lupus familiaris, Artery
# In short: (§1)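 Dogs anesthetized with sodium pentobarbital (35 mg/kg iv), femoral artery cannulated for pressure, ECG-triggered heart rate, femoral vein for dosing. Rising iv doses were given 90 min apart, and each dose is the full dose, not cumulative. Value is the maximal mean arterial pressure change 10–15 min after each dose, two dogs per compound, ±3 mmHg. Saline served as control.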
# Rattus norvegicus [4] = assay: The antihypertensive activity as percentage fall in systolic blood pressure in spontaneously hypertensive rats after a period of 3 hr for a dose of 50 mg/kg po
# Rattus norvegicus [5] = assay: The antihypertensive activity as percentage fall in systolic blood pressure in spontaneously hypertensive rats after a period of 1 hr for a dose of […]; type: functional, Artery
# In short: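 Male Okamoto-Aoki SHR, trained, in groups of four matched for systolic pressure, with a concurrent vehicle control group. Oral dosing on two consecutive mornings, in water as solution or suspension at 0.1 mL/10 g. On day 2 rats were restrained at 30.0 ± 1.0 °C. Tail-cuff systolic pressure, four traces per rat, read at each hour. Per cent fall versus control; 1-tail t test, p ≤ 0.05.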
# Canis familiaris [6] = assay: Percent inhibition of the pressor responses to 7.5 ug/kg iv phenylephrine in pentobarbital-anesthetized dogs for a dose of 10 mg/kg; type: functional; conditions: Canis lupus familiaris
# In short: (§2)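 Pentobarbital-anesthetized dogs (35 mg/kg iv) with femoral arterial pressure recording. Epinephrine (1 μg/kg), norepinephrine (0.75 μg/kg) and phenylephrine (7.5 μg/kg) iv challenges were given about every 10 min before and after rising iv test doses, which were spaced 90 min apart. Value is % inhibition of the pressor response.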
# Canis familiaris [7] = assay: Change in mean arterial pressure in anesthetized dogs for a dose of 0.316 mg/kg; type: functional, Canis lupus familiaris, Artery; in short: as §1
# Canis familiaris [8] = assay: Percent inhibition of the pressor responses to 0.75 ug/kg iv norepinephrine in pentobarbital-anesthetized dogs for a dose of 0.316 mg/kg; type: functional; conditions: Canis lupus familiaris; in short: as §2
# Rattus norvegicus [9] = assay: The antihypertensive activity as percentage fall in systolic blood pressure in spontaneously hypertensive rats after a period of 3 hr for a dose of 25 mg/kg po; type: functional, Artery
# In short: (§3)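 Male Okamoto-Aoki SHR, trained, in groups of four matched for mean systolic pressure; one group per run received water vehicle. Oral dosing in water (0.1 mL per 10 g) on two consecutive mornings. After the day-2 dose, rats were restrained at 30.0 ± 1.0 °C. Systolic pressure was read by tail cuff (inflated to 300 mmHg, first pulse) at 1–4 h. % fall is versus the untreated control group, by 1-tail t test (p ≤ 0.05).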
# Rattus norvegicus [10] = assay: The antihypertensive activity as percentage fall in systolic blood pressure in spontaneously hypertensive rats after a period of 2 hr for a dose of 25 mg/kg po; NS=Not significant; type: functional, organism-based; set-up: dose 25 mg/kg; conditions: Artery; in short: as §3
# Canis familiaris [11] = assay: Change in mean arterial pressure in anesthetized dogs for a dose of 0.01 mg/kg; type: functional, Canis lupus familiaris, Artery; in short: as §1
# Canis familiaris [12] = assay: Percent inhibition of the pressor responses to 0.75 ug/kg iv norepinephrine in pentobarbital-anesthetized dogs for a dose of 3.16 mg/kg; type: functional; conditions: Canis lupus familiaris; in short: as §2
# Rattus norvegicus [13] = assay: The antihypertensive activity as percentage fall in systolic blood pressure in spontaneously hypertensive rats after a period of 4 hr for a dose of 25 mg/kg po; NS=Not significant; type: functional, organism-based; set-up: dose 25 mg/kg; conditions: Artery; in short: as §3
# Rattus norvegicus [14] = assay: The antihypertensive activity as percentage fall in systolic blood pressure in spontaneously hypertensive rats after a period of 1 hr for a dose of 25 mg/kg po; type: functional, Artery; in short: as §3
# Canis familiaris [15] = assay: Change in mean arterial pressure in anesthetized dogs for a dose of 3.16 mg/kg; type: functional, Canis lupus familiaris, Artery; in short: as §1
Compound,pA2 [1],inhibition in vivo at 10 mg/kg (Canis familiaris [2]) [%],MAP (Canis familiaris [3]) [mmHg],Decrease in blood pressure (Rattus norvegicus [4]) [%],Decrease in blood pressure (Rattus norvegicus [5]) [%],inhibition in vivo at 10 mg/kg (Canis familiaris [6]) [%],MAP (Canis familiaris [7]) [mmHg],inhibition in vivo at 0.316 mg/kg (Canis familiaris [8]) [%],Decrease in blood pressure (Rattus norvegicus [9]) [%],Decrease in blood pressure (Rattus norvegicus [10]),MAP (Canis familiaris [11]) [mmHg],inhibition in vivo at 3.16 mg/kg (Canis familiaris [12]) [%],Decrease in blood pressure (Rattus norvegicus [13]),Decrease in blood pressure (Rattus norvegicus [14]) [%],MAP (Canis familiaris [15]) [mmHg]
O=C1NCC2(CCN(CCc3c[nH]c4ccccc34)CC2)O1,< 5,97,-6,8,14,100,,,,,,,,,
CN1CC2(CCN(CC(O)C3COc4ccccc4O3)CC2)OC1=O (stereo unspecified),6.4,,,,,,0,41,15,inactive,4,69,inactive,27,-18
